# Tests used:
# [1] = test system: L6; experiment: Cytotoxicity against rat L6 cells after 3 days by Alamar blue assay; assay type: cell-based; conditions: L6, 72 h
# Outline: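 L6 rat myoblast cells cultured with compound for 3 days. Viability measured by Alamar blue.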
# [2] = test system: Plasmodium falciparum; experiment: Antiparasitic activity against chloroquine-resistant Plasmodium falciparum K1 after 3 days by [3H]-hypoxanthine incorporation assay; assay type: functional, organism-based
# Outline: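 Erythrocytic-stage parasites exposed to serial drug dilutions at 37°C for 3 days; viability read by tritium-labelled hypoxanthine incorporation.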
# [3] = test system: Trypanosoma brucei rhodesiense; experiment: Antiparasitic activity against Trypanosoma brucei rhodesiense STIB900 trypomastigotes after 3 days by Alamar blue assay; assay type: functional, organism-based; conditions: STIB900, 72 h
# Outline: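 Axenic trypomastigote bloodstream forms, strain STIB900, exposed to serial drug dilutions for 3 days at 37°C. Viability read by Alamar blue.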
# [4] = Selectivity index, ratio of IC50 for rat L6 cells to IC50 for chloroquine-resistant Plasmodium falciparum K1; assay type: toxicity, cell-based; conditions: read-out: Ratio IC50
# Outline: (§1)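 SI is the IC50 in cultured L6 rat myoblasts (3-day drug exposure, Alamar blue viability) divided by the parasite IC50. Parasite assays used serial dilutions at 37°C. T. cruzi: intracellular, 4 days, β-galactosidase read-out with CPRG. T. b. rhodesiense: axenic, 3 days, Alamar blue. P. falciparum: 3 days, hypoxanthine incorporation. L. amazonensis: intracellular.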
# [5] = Selectivity index, ratio of IC50 for rat L6 cells to IC50 for Leishmania amazonensis; assay type: toxicity, cell-based; conditions: read-out: Ratio IC50; outline: as §1
# [6] = test system: Trypanosoma cruzi; experiment: Antiparasitic activity against Trypanosoma cruzi Tulahen LacZ/C4 amastigotes after 4 days by beta-galactosidase reporter gene assay; assay type: functional, organism-based; conditions: Tulahen LacZ/C4, 96 h
# Outline: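 Intracellular amastigotes of strain Tulahen LacZ/C4 given serial drug dilutions for 4 days at 37°C. The endpoint is the β-galactosidase reporter, read as a colour change after adding CPRG substrate.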
# [7] = Selectivity index, ratio of IC50 for rat L6 cells to IC50 for Trypanosoma brucei rhodesiense STIB900 trypomastigotes; assay type: toxicity, cell-based; conditions: read-out: Ratio IC50; outline: as §1
# [8] = Selectivity index, ratio of IC50 for rat L6 cells to IC50 for Trypanosoma cruzi Tulahen LacZ/C4 amastigotes; assay type: toxicity, cell-based; conditions: read-out: Ratio IC50; outline: as §1
# [9] = test system: Trypanosoma cruzi; experiment: Ratio of benznidazole IC50 to compound IC50 for Trypanosoma cruzi Tulahen LacZ/C4 amastigotes; assay type: functional
# [10] = test system: Plasmodium falciparum; experiment: Ratio of pentamidine IC50 to compound IC50 for chloroquine-resistant Plasmodium falciparum K1; assay type: functional
# [11] = test system: Leishmania amazonensis; experiment: Antiparasitic activity against Leishmania amazonensis infected in CD-1 mouse macrophages after 72 hrs by spectrophotometric analysis; assay type: functional, organism-based
SMILES,IC50 [1] [µM],IC50 [2] [µM],IC50 [3] [µM],selectivity ratio [4],selectivity ratio [5],IC50 [6] [µM],selectivity ratio [7],selectivity ratio [8],Ratio IC50 [9],Ratio IC50 [10],IC50 [11] [µM]
CC(C)Oc1cc(NC(=N)c2ccc[nH]2)ccc1-c1ccc(-c2ccc(NC(=N)c3ccc[nH]3)cc2OC(C)C)o1,1,0.025,0.115,40,1.11,4.1,8.69,0.24,–,–,–
CC(C)Oc1cc(NC(=N)c2ccc(Br)s2)ccc1-c1ccc(-c2ccc(NC(=N)c3ccc(Br)s3)cc2OC(C)C)o1,> 110,0.914,17,> 120,–,> 110,> 6.47,–,–,–,–
Cc1nc(C(=N)Nc2ccc(-c3ccc(-c4ccc(NC(=N)c5csc(C)n5)cc4OC(C)C)o3)c(OC(C)C)c2)cs1,4.7,0.087,0.74,54,27.6,2.3,6.36,2.04,–,–,–
CC(C)Oc1cc(NC(=N)c2ccccn2)ccc1-c1ccc(-c2ccc(NC(=N)c3ccccn3)cc2OC(C)C)o1,–,0.149,0.12,20.1,34.5,0.1,25,30,–,–,–
CC(C)Oc1cc(NC(=N)c2cccnn2)ccc1-c1ccc(-c2ccc(NC(=N)c3cccnn3)cc2OC(C)C)o1,1.8,0.582,1.7,3.09,1.64,1.5,1.06,1.2,–,–,–
CC(C)Oc1cc(NC(=N)c2csc(N)n2)ccc1-c1ccc(-c2ccc(NC(=N)c3csc(N)n3)cc2OC(C)C)o1,3.7,0.039,0.357,94.9,2.18,5.6,10.4,0.66,–,–,–
CC(C)Oc1cc(NC(=N)c2cc(Br)cs2)ccc1-c1ccc(-c2ccc(NC(=N)c3cc(Br)cs3)cc2OC(C)C)o1,> 108,0.992,43.9,> 109,–,> 108,> 2.46,–,–,–,–
CC(C)Oc1cc(NC(=N)c2ncccn2)ccc1-c1ccc(-c2ccc(NC(=N)c3ncccn3)cc2OC(C)C)o1.Cl,5.8,0.0085,0.032,682,8.29,0.2,181,29,9,5,–
Cc1csc(C(=N)Nc2ccc(-c3ccc(-c4ccc(NC(=N)c5nc(C)cs5)cc4OC(C)C)o3)c(OC(C)C)c2)n1,> 122,0.999,78.6,> 122,> 12.2,> 122,> 1.55,–,–,–,> 10
CC(C)Oc1cc(NC(=N)c2cnccn2)ccc1-c1ccc(-c2ccc(NC(=N)c3cnccn3)cc2OC(C)C)o1,> 129,0.552,8.08,> 234,34.8,16,> 16,> 8.1,–,–,–
CC(C)Oc1cc(NC(=N)c2ccn(C)n2)ccc1-c1ccc(-c2ccc(NC(=N)c3ccn(C)n3)cc2OC(C)C)o1,1.4,0.07,0.436,20,1.89,6.1,3.21,0.23,–,–,–
CNc1nc(C(=N)Nc2ccc(-c3ccc(-c4ccc(NC(=N)c5csc(NC)n5)cc4OC(C)C)o3)c(OC(C)C)c2)cs1,0.8,0.031,0.092,25.8,2.67,2.3,8.69,0.35,–,–,–
CC(=O)Nc1nc(C(=N)Nc2ccc(-c3ccc(-c4ccc(NC(=N)c5csc(NC(C)=O)n5)cc4OC(C)C)o3)c(OC(C)C)c2)cs1.Cl,0.6,0.009,0.012,66.7,2.73,1.6,50,0.38,–,5,–
O=C(Cn1ccnc1[N+](=O)[O-])NCc1ccccc1 [BENZNIDAZOLE],> 150,–,–,–,–,1.87,–,> 80,–,–,–
CC(C)Oc1cc(NC(=N)c2ncc[nH]2)ccc1-c1ccc(-c2ccc(NC(=N)c3ncc[nH]3)cc2OC(C)C)o1,1.6,0.015,0.06,107,4.32,0.6,26.7,2.67,–,–,–
CC(=O)N(C)c1nc(C(=N)Nc2ccc(-c3ccc(-c4ccc(NC(=N)c5csc(N(C)C(C)=O)n5)cc4OC(C)C)o3)c(OC(C)C)c2)cs1,0.8,0.035,0.078,22.6,0.99,3.1,10.3,0.26,–,–,–
CC(C)Oc1cc(NC(=N)c2cn(C)cn2)ccc1-c1ccc(-c2ccc(NC(=N)c3cn(C)cn3)cc2OC(C)C)o1,8,0.054,0.108,148,1.6,18,74.1,0.44,–,–,–

# From ChEMBL document CHEMBL3286095, “Synthesis and antiparasitic activity of new bis-arylimidamides: DB766 analogs modified in the terminal groups” (Eur J Med Chem, 2014)
